Active and inactive are the calls of the source. The calls are words filed in the database; no cut-off is given here.
What was measured:
[1] = target: T1, CAAX prenyl protease 2 (Saccharomyces cerevisiae S288c) (UniProt Q03530); test: Inhibition of Saccharomyces cerevisiae SM3614 Ras converting enzyme 1 at 100 uM after 60 mins by fluorescence based proteolysis assay
T1 sequence (whole entry): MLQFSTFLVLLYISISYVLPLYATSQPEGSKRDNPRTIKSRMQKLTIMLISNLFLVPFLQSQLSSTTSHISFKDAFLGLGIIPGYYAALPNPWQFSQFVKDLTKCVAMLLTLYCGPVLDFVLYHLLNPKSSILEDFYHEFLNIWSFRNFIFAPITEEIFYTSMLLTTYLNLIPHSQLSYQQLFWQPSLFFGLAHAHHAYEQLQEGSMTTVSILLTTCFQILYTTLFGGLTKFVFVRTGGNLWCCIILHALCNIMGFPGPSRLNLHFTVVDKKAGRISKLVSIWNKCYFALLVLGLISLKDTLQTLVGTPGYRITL
In short: (§1)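 Membranes enriched for yeast Rce1p (plasmid pWS479 in SM3614, ste24Δ rce1Δ), 0.25 mg/mL final in 100 mM HEPES pH 7.5, 5 mM MgCl2. Pretreated 15 min at 30 °C with 100 µM compound, then 20 µM quenched ABz-KSKTKC(farnesyl)QLIM added. Fluorescence 320/420 nm read every 30–60 s for 60 min at 30 °C. Initial velocities give % activity vs DMSO. At least 4 replicates.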

Saccharomyces cerevisiae = test: Inhibition of Saccharomyces cerevisiae SM3614 Ras converting enzyme 1 Ste24 mutant at 100 uM after 60 mins by fluorescence based proteolysis assay
In short: as §1, with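 “Ste24p” for “Rce1p”, “pSM1282” for “pWS479”, “ABz-KSKTKC(farnesyl)VIQL” for “quenched ABz-KSKTKC(farnesyl)QLIM”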

Compound	Activity [1]	Activity (Saccharomyces cerevisiae)
Cc1cccc(C)c1C(=O)OCC(=O)[C@H](CCCNC(=N)N)NC(=O)[C@H](Cc1ccccc1)NC(=O)OCc1ccccc1	Active	Active
Cc1cccc(C)c1C(=O)OCC(=O)[C@H](C)NC(=O)[C@H](Cc1ccccc1)NC(=O)OCc1ccccc1	Active	Active
CC(C)(C)OC(=O)NCCCC[C@H](NC(=O)[C@H](Cc1ccccc1)NC(=O)OCc1ccccc1)C(=O)CBr	inactive	inactive
NCCCC[C@H](NC(=O)[C@H](Cc1ccccc1)NC(=O)OCc1ccccc1)C(=O)O	inactive	inactive
CC(C)(C)OC(=O)NCCCC[C@H](NC(=O)[C@H](Cc1ccccc1)NC(=O)OCc1ccccc1)C(=O)O	inactive	inactive
N=C(N)NCCC[C@H](NC(=O)[C@H](Cc1ccccc1)NC(=O)OCc1ccccc1)C(=O)COC(=O)c1ccccc1	Active	Active
C[C@H](NC(=O)[C@H](Cc1ccccc1)NC(=O)OCc1ccccc1)C(=O)COC(=O)c1ccc([N+](=O)[O-])cc1	Active	Active
COc1ccc(C(=O)OCC(=O)[C@H](CCCNC(=N)N)NC(=O)[C@H](Cc2ccccc2)NC(=O)OCc2ccccc2)cc1	Active	Active
CC(=O)NC(Cc1ccc(O)cc1)C(=O)N[C@@H](Cc1ccccc1)C(=O)NCC(=O)COC(=O)c1c(C)cccc1C (single isomer, unassigned)	inactive	inactive
Cc1cc(C)c(C(=O)OCC(=O)[C@H](C)NC(=O)[C@H](Cc2ccccc2)NC(=O)OCc2ccccc2)c(C)c1	Active	Active
C[C@H](NC(=O)[C@H](Cc1ccccc1)NC(=O)OCc1ccccc1)C(=O)COC(=O)c1c(C(F)(F)F)cccc1C(F)(F)F	Active	Active
N=C(N)NCCC[C@H](NC(=O)[C@H](Cc1ccccc1)NC(=O)OCc1ccccc1)C(=O)COC(=O)c1c(C(F)(F)F)cccc1C(F)(F)F	Active	Active
Cc1ccc(C(=O)OCC(=O)[C@H](C)NC(=O)[C@H](Cc2ccccc2)NC(=O)OCc2ccccc2)cc1	Active	Active
COc1ccc(C(=O)OCC(=O)[C@H](C)NC(=O)[C@H](Cc2ccccc2)NC(=O)OCc2ccccc2)cc1	Active	Active
Cc1cc(C)c(C(=O)OCC(=O)[C@H](CCCNC(=N)N)NC(=O)[C@H](Cc2ccccc2)NC(=O)OCc2ccccc2)c(C)c1	Active	Active
C[C@H](NC(=O)[C@H](Cc1ccccc1)NC(=O)OCc1ccccc1)C(=O)COC(=O)c1ccccc1	Active	Active
N=C(N)NCCC[C@H](NC(=O)[C@H](Cc1ccccc1)NC(=O)OCc1ccccc1)C(=O)COC(=O)c1ccc([N+](=O)[O-])cc1	Active	Active
CC(=O)N[C@@H](Cc1ccc(O)cc1)C(=O)N[C@@H](Cc1ccccc1)C(=O)N[C@@H](CCCNC(=N)N)C(=O)COC(=O)c1c(C)cccc1C	inactive	inactive
Cc1ccc(C(=O)OCC(=O)[C@H](CCCNC(=N)N)NC(=O)[C@H](Cc2ccccc2)NC(=O)OCc2ccccc2)cc1	Active	Active

Source: ChEMBL document CHEMBL1221339, “Modulation of the inhibitor properties of dipeptidyl (acyloxy)methyl ketones toward the CaaX proteases” (Bioorg Med Chem, 2010)
